Measured values published in ChEMBL document CHEMBL3112561, “Small molecule disruptors of the glucokinase-glucokinase regulatory protein interaction: 2. Leveraging structure-based drug design to identify analogues with improved pharmacokinetic profiles” (J Med Chem, 2014).
Calls of active or inactive are those of the source. The calls are words filed in the database; no cut-off is given here.

Experiments:
[1] = biological target: T1, Glucokinase regulatory protein (Homo sapiens, UniProt Q14397); assay: Inhibition of fluorescein-labeled human GK interaction with biotin-labeled human GKRP incubated for 20 mins prior to addition of fluorescein-labeled GK measured after 2 to 4 hrs by Alpha Screen assay
T1 sequence (Q14397 whole entry): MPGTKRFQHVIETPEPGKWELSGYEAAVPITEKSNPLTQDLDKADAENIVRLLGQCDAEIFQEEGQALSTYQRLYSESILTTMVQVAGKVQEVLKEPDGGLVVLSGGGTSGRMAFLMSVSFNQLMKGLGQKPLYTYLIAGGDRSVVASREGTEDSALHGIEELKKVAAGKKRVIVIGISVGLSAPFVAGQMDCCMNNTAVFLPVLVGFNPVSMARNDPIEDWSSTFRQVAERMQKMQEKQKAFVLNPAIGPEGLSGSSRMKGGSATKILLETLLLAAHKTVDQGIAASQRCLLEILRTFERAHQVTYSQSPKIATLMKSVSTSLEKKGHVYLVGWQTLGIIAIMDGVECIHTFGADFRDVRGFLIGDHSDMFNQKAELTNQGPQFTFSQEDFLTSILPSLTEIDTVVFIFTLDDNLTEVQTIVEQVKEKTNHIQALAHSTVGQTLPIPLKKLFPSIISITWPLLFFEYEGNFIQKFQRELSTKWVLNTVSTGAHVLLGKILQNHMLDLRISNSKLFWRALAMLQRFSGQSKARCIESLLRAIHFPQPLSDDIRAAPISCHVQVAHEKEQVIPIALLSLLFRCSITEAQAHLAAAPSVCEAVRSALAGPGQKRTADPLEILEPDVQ

[2] = Intrinsic clearance in rat liver microsomes at 1 uM after 30 mins in presence of NADPH; format: ADME; details: read-out: CLH
[3] = Intrinsic clearance in human liver microsomes at 1 uM after 30 mins in presence of NADPH; format: ADME; details: read-out: CLH
[4] = biological target: T2, Glucokinase regulatory protein (Mus musculus, UniProt Q91X44); assay: Induction of GK translocation from nucleus to cytoplasm of mouse hepatocytes preincubated for 20 mins followed by glucose challenge measured after 40 mins by Hoechst 33342 staining-based assay; format: cell-based, Hepatocyte
T2 sequence (Q91X44 whole entry): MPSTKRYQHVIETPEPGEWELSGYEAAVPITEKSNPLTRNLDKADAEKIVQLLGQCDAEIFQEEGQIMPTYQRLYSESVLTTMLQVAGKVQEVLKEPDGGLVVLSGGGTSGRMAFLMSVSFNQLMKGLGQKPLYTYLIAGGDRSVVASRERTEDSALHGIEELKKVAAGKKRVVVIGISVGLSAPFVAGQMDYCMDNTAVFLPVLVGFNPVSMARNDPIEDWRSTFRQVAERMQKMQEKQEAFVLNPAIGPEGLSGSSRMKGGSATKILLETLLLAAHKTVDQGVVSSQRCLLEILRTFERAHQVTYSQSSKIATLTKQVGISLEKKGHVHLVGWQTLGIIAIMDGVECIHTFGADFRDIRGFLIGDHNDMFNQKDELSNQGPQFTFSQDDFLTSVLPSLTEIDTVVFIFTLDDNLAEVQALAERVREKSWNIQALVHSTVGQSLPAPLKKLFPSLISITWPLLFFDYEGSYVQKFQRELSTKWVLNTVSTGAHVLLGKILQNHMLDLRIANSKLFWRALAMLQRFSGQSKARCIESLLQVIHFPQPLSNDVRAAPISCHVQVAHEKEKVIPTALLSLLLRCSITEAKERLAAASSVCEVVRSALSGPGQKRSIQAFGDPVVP

Liver microsome [5] = assay: Drug metabolism in human liver microsomes assessed as cleavage of sufonamide; format: ADME
Liver microsome [6] = assay: Drug metabolism in human liver microsomes assessed as oxidation of thiophene ring; format: ADME
Liver microsome [7] = assay: Drug metabolism in rat liver microsomes assessed as cleavage of sufonamide; format: ADME
Liver microsome [8] = assay: Drug metabolism in rat liver microsomes assessed as oxidation of thiophene ring; format: ADME
Mus musculus [9] = assay: Antidiabetic activity in insulin-resistant db/db mouse assessed as reduction of fed blood glucose level at 50 mg/kg, po measured at 4 to 8 hrs; format: functional, organism-based; design: dose 50 mg/kg
Method in brief: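 Fed db/db mice from 8–9 wk of age, acclimatized 1 wk; retro-orbital bleed at 8:00 AM, glucose by meter, randomized, only 300–500 mg/dL included. Oral gavage at 9:00 AM in 2% HPMC/1% Tween 80, pH 2.2 (MSA). Blood glucose at 4 and 8 h post-dose versus vehicle groups (n ≥ 7); ANCOVA.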

Mus musculus [10] = assay: Antidiabetic activity in insulin-resistant db/db mouse assessed as reduction of fed blood glucose level at 100 mg/kg, po measured at 8 hrs relative to vehicle-treated control; format: functional; design: scale not given: the % may be the effect or the level left
Mus musculus [11] = assay: Antidiabetic activity in insulin-resistant db/db mouse assessed as reduction of fed blood glucose level at 100 mg/kg, po measured at 6 hrs relative to vehicle-treated control; format: functional; design: scale not given: the % may be the effect or the level left
Mus musculus [12] = assay: Antidiabetic activity in insulin-resistant db/db mouse assessed as reduction of fed blood glucose level at 30 mg/kg, po measured at 6 hrs relative to vehicle-treated control; format: functional; design: scale not given: the % may be the effect or the level left
Mus musculus [13] = assay: Unbound maximum concentration in C57Bl6 mouse at 10 mg/kg, po; format: ADME, organism-based; design: dose 10 mg/kg, route oral; details: in vivo
[14] = Oral bioavailability in C57Bl6 mouse at 10 mg/kg; format: ADME, organism-based; details: in vivo
[15] = Mean residence time in C57Bl6 mouse at 10 mg/kg, po; format: ADME, organism-based; design: dose 10 mg/kg, route oral; details: in vivo
Method in brief: (§1)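 Oral PK at 10 mg/kg in 1% Tween 80, 2% HPMC, 97% water, […]; mean residence time from plasma profile.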

[16] = Volume of distribution at steady state in C57Bl6 mouse at 2 mg/kg, iv; format: ADME, organism-based; design: dose 2 mg/kg, route intravenous; details: in vivo, read-out: Vdss
Method in brief: (§2)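 Intravenous PK at 2 mg/kg in 100% DMSO; steady-state volume of distribution derived from plasma profile.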

[17] = Mean residence time in rat at 10 mg/kg, po; format: ADME, organism-based; design: dose 10 mg/kg, route oral; details: in vivo; method in brief: as §1
[18] = Oral bioavailability in rat at 10 mg/kg; format: ADME, organism-based; details: in vivo
[19] = Volume of distribution at steady state in rat at 2 mg/kg, iv; format: ADME, organism-based; design: dose 2 mg/kg, route intravenous; details: in vivo, read-out: Vdss; method in brief: as §2
Liver microsome [20] = assay: Drug metabolism in rat liver microsomes assessed as oxidative metabolite formation; format: ADME
[21] = Clearance in rat at 2 mg/kg, iv; format: ADME, organism-based; design: dose 2 mg/kg, route intravenous; details: in vivo

Structure (SMILES)	IC50 [1]	microsomal CLint at 1 µM [2]	microsomal CLint at 1 µM [3]	EC50 [4]	also measured
C[C@](O)(c1ccc(N2CCN(S(=O)(=O)c3cccs3)C[C@@H]2CN2[C@@H]3COC[C@H]2[C@@H](O)C3)cc1)C(F)(F)F	0.056 µM	112 µL/min/mg	131 µL/min/mg	> 12.5 µM	–
C[C@@](O)(c1ccc(N2CCN(S(=O)(=O)c3cccs3)C[C@@H]2CN2[C@H]3COC[C@@H]2[C@H](O)C3)cc1)C(F)(F)F	0.014 µM	118 µL/min/mg	128 µL/min/mg	1.19 µM	Drug metabolism (Liver microsome [5]): Active; Drug metabolism (Liver microsome [6]): Active; Drug metabolism (Liver microsome [7]): Active; Drug metabolism (Liver microsome [8]): Active
CC1CS(=O)(=O)CCN1C[C@H]1CN(S(=O)(=O)c2cccs2)CCN1c1ccc(C(C)(O)C(F)(F)F)cc1 (mixture of isomers)	0.09 µM	93 µL/min/mg	132 µL/min/mg	> 12.5 µM	–
Nc1ccc(S(=O)(=O)N2CCN(c3ccc(C(O)(C(F)(F)F)C(F)(F)F)cc3)CC2)cc1	0.484 µM	49 µL/min/mg	–	> 12.5 µM	–
Nc1ccc(S(=O)(=O)N2CCN(c3ccc(C(O)(C(F)(F)F)C(F)(F)F)cc3)CC2)s1	0.252 µM	128 µL/min/mg	–	> 12.5 µM	–
CC(O)(c1ccc(N2CCN(S(=O)(=O)c3cccs3)C[C@@H]2CN2CC3(COC3)C2)cc1)C(F)(F)F (mixture of isomers)	0.524 µM	120 µL/min/mg	83 µL/min/mg	> 12.5 µM	–
C[C@](O)(c1ccc(N2CCN(S(=O)(=O)c3cccs3)C[C@@H]2CN2[C@H]3COC[C@@H]2[C@H](O)C3)cc1)C(F)(F)F	0.016 µM	114 µL/min/mg	135 µL/min/mg	4.76 µM	–
CCC#CC1CN(S(=O)(=O)c2ccc(N)nc2)CCN1c1ccc(C(O)(C(F)(F)F)C(F)(F)F)cc1 (racemic)	0.056 µM	109 µL/min/mg	< 14 µL/min/mg	2.93 µM	–
CS(=O)(=O)c1ccc([C@@H](CC2CCCC2)C(=O)Nc2nccs2)cc1	–	–	–	–	Activity (Mus musculus [9]): Active
CC#C[C@H]1CN(S(=O)(=O)c2ccc(N)nc2)CCN1c1ccc(C(O)(C(F)(F)F)C(F)(F)F)cc1	–	–	–	–	Activity (Mus musculus [10]): 56%; Activity (Mus musculus [11]): 60%; Activity (Mus musculus [12]): 47%; fCmax (Mus musculus [13]): 0.068 µM; bioavailability [14]: 40%; MRT [15]: 9.2 h; Vd [16]: 1.1 L/kg; MRT [17]: 6.2 h; bioavailability [18]: 75%; Vd [19]: 3.6 L/kg
O=S(=O)(c1cccs1)N1CCN(c2ccc(C(O)(C(F)(F)F)C(F)(F)F)cc2)CC1	–	150 µL/min/mg	–	–	–
CC#C[C@H]1CN(S(=O)(=O)c2ccc(N)nc2)CCN1c1ccc([C@](C)(O)C(F)(F)F)cc1	–	–	–	–	MRT [17]: 2.9 h; bioavailability [18]: 57%; Vd [19]: 3.7 L/kg
CC(O)(c1ccc(N2CCN(S(=O)(=O)c3cccs3)C[C@@H]2CN2[C@H]3COC[C@H]2[C@@H](O)C3)cc1)C(F)(F)F (mixture of isomers)	0.026 µM	141 µL/min/mg	125 µL/min/mg	1.29 µM	–
C[C@@](O)(c1ccc(N2CCN(S(=O)(=O)c3cccs3)C[C@@H]2CN2[C@@H]3COC[C@H]2[C@@H](O)C3)cc1)C(F)(F)F	0.025 µM	155 µL/min/mg	99 µL/min/mg	1.67 µM	–
CC(C)(C)C#CC1CN(S(=O)(=O)c2ccc(N)nc2)CCN1c1ccc(C(O)(C(F)(F)F)C(F)(F)F)cc1 (racemic)	1.43 µM	90 µL/min/mg	< 14 µL/min/mg	> 12.5 µM	–
CC(O)(c1ccc(N2CCN(S(=O)(=O)c3cccs3)C[C@@H]2CN2[C@H]3COC[C@H]2[C@H](O)C3)cc1)C(F)(F)F (mixture of isomers)	0.044 µM	321 µL/min/mg	302 µL/min/mg	1.69 µM	–

More lines, main results first:

IC50 [1]	microsomal CLint at 1 µM [2]	microsomal CLint at 1 µM [3]	EC50 [4]	Structure (SMILES)	also measured
0.007 µM	> 399 µL/min/mg	451 µL/min/mg	0.82 µM	C[C@H]1COCCN1C[C@H]1CN(S(=O)(=O)c2cccs2)CCN1c1ccc(C(C)(O)C(F)(F)F)cc1 (mixture of isomers)	–
0.645 µM	59 µL/min/mg	–	> 12.5 µM	Nc1cccc(S(=O)(=O)N2CCN(c3ccc(C(O)(C(F)(F)F)C(F)(F)F)cc3)CC2)c1	–
–	< 14 µL/min/mg	–	–	Nc1ncc(S(=O)(=O)N2CCN(c3ccc(C(O)(C(F)(F)F)C(F)(F)F)cc3)CC2)cn1	–
0.439 µM	349 µL/min/mg	280 µL/min/mg	> 12.5 µM	CC(O)(c1ccc(N2CCN(S(=O)(=O)c3cccs3)C[C@@H]2CN2CCC(F)(F)CC2)cc1)C(F)(F)F (mixture of isomers)	–
1.01 µM	94 µL/min/mg	–	> 12.5 µM	O=S(=O)(c1ccccc1)N1CCN(c2ccc(C(O)(C(F)(F)F)C(F)(F)F)cc2)CC1	–
0.779 µM	61 µL/min/mg	52 µL/min/mg	> 12.5 µM	Nc1ccc(S(=O)(=O)N2CCN(c3ccc(C(O)(C(F)(F)F)C(F)(F)F)cc3)C(C#CC3CC3)C2)cn1 (racemic)	–
–	237 µL/min/mg	–	> 12.5 µM	Nc1ccccc1S(=O)(=O)N1CCN(c2ccc(C(O)(C(F)(F)F)C(F)(F)F)cc2)CC1	–
–	< 14 µL/min/mg	< 14 µL/min/mg	> 12.5 µM	Nc1ccc(S(=O)(=O)N2CCN(c3ccc(C(O)(C(F)(F)F)C(F)(F)F)cc3)CC2)cn1	Drug metabolism (Liver microsome [20]): Not Active; MRT [17]: 8.4 h; bioavailability [18]: 71%; clearance [21]: 0.12 L/h/kg; Vd [19]: 1.41 L/kg
0.343 µM	50 µL/min/mg	92 µL/min/mg	> 12.5 µM	CC(O)(c1ccc(N2CCN(S(=O)(=O)c3cccs3)C[C@@H]2CN2CCS(=O)(=O)CC2)cc1)C(F)(F)F (mixture of isomers)	–
0.002 µM	> 399 µL/min/mg	320 µL/min/mg	0.239 µM	CC(O)(c1ccc(N2CCN(S(=O)(=O)c3cccs3)C[C@@H]2CN2C3CCC2COC3)cc1)C(F)(F)F (mixture of isomers)	–
0.324 µM	90 µL/min/mg	–	> 12.5 µM	Nc1csc(S(=O)(=O)N2CCN(c3ccc(C(O)(C(F)(F)F)C(F)(F)F)cc3)CC2)c1	–
8.63 µM	27 µL/min/mg	–	> 12.5 µM	Nc1cc(S(=O)(=O)N2CCN(c3ccc(C(O)(C(F)(F)F)C(F)(F)F)cc3)CC2)ccn1	–
